The values below come from ChEMBL document CHEMBL1123643, “Modulation of the antitumor activity by methyl substitutions in the series of 7H-pyridocarbazole monomers and dimers” (1987).

The MTD is the highest dose tested that stayed within the study's limit of toxicity. Low readings indicate a narrow tolerated range, high ones a wide tolerated range. A word on the T/C: it is the ratio of treated to control.

One assay relates to Calf thymus DNA. The assay can be described thus: Binding affinity against calf-thymus DNA at pH 7.4. In kind it is nucleic-acid assay. Conditions: Bos taurus. Put shortly: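 Fluorimetric competition at pH 7.4, 25 °C. Monomers: 10^-5 M compound with calf thymus DNA (4 µg/mL), titrated with ethidium bromide (ex 546/em 590 nm), Scatchard analysis. Dimers: ethidium dimer (6.4 × 10^-7 M) with DNA (1.6 × 10^-6 M bp) equilibrated 24 h with varied compound (ex 540/em 610 nm); constant fitted from displacement curves with site size n.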

The test system of assay [1] is L1210. The assay can be described thus: In vivo antitumor activity in L1210 (mouse leukemia) inoculated mice (optimal dose). In kind it is functional. The gist of the method: (§1)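 DBA2 mice (20–30/group) received 10^5 L1210 cells ip. Compound was given ip 24 h later; controls received solvent vehicle. Deaths were recorded daily, and survivors beyond 45 days were counted as cured. T/C% = treated/control mean survival time × 100. MTD was the highest dose causing no deaths; OD was the optimal dose.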

Assay [2] deals with L1210. In words: (§2) In vivo maximum tolerate dose in L1210 (mouse leukemia) inoculated mice. The class given is functional. The gist of the method: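 L1210-bearing DBA2 mice (10^5 cells ip), drug given ip 24 h after inoculation. Acute toxicity by usual procedure; MTD taken as highest dose administered without causing animal death, in mg/kg.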
Assay [3] has as its system L1210. The assay can be described thus: In vitro inhibition of L1210 (mouse leukemia) cell cloning efficiency. The class given is functional. The gist of the method:
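After 24 h drug exposure, L1210 cells were diluted to 250 and 500 cells/mL and plated in Noble agar. Plates were held 14 days at 37 °C in 5% CO2, and colonies >0.2 mm were counted. Triplicates were run per concentration. CE37, the concentration reducing cloning efficiency to 0.37, came from dose–response curves.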

Assay [4] concerns Mus musculus. The assay can be described thus: In vivo change in mean survival time in L1210 (mouse leukemia) inoculated mice. The class given is functional. The gist of the method: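 DBA2 mice given 10^5 L1210 cells ip; 24 h later single ip dose of drug, controls given same volume of solvent; 20–30 animals/group. Deaths recorded daily; survivors beyond 45 days counted cured. Value is treated mean survival time over control mean survival time ×100 (T/C %).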

Assay [5] concerns L1210. The assay can be described thus: In vitro cellular toxicity against L1210 (mouse leukemia) cells. In kind it is functional. Conditions: read-out: ED50 (the source's name). Put shortly:
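Exponentially growing L1210 cells (1 × 10^5/mL) exposed 24 h at 37 °C in RPMI 1640 with 10% fetal calf serum at a range of concentrations. Total cells counted by flow cytometer. Duplicate treated cultures were expressed as % of triplicate untreated controls. ED50 came from linear regression of residual % versus log concentration.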

The subject of assay [6] is L1210. The assay is described as §2. The class given is functional. The gist of the method:
as §1
This is another data set of the same source.

For assay [7], the system named is Mus musculus. In words: In vivo change in mean survival time in L1210 (mouse leukemia) inoculated mice (Not significant). The class given is functional, organism-based. Put shortly:
as §1

Turning to `CNc1ccc2ccc3c(c2c1)c1cc(OC)ccc1n3C.I`, in the assay on Calf thymus DNA, the K was determined as 700000 M⁻¹. In addition, in the assay on L1210 [1], the OD is 17 mg/kg. Besides, in the assay with L1210 [2], the MTD was 25 mg/kg. In addition, in the assay on L1210 [3], the CE37 was determined as 0.74 µM. In the assay with Mus musculus [4], the T/C stood at 122%. The EC50 in the assay with L1210 [5] came out at 220 nM.
Regarding `CNc1ccc2c(c1)cc(C)c1[nH]c3ccc(OC)cc3c12.I`, the K with Calf thymus DNA was determined as 300000 M⁻¹. Also, the CE37 with L1210 [3] amounted to 0.15 µM. Further, the EC50 in the assay on L1210 [5] was found to be 300 nM.
Turning to `COc1ccc2[nH]c3c(C)cc4ccc(NCCN5CCC(C6CCN(CCNc7ccc8cc(C)c9[nH]c%10ccc(OC)cc%10c9c8c7)CC6)CC5)cc4c3c2c1.Cl.Cl`, the K in the assay with Calf thymus DNA turned out to be 5e+08 M⁻¹. Besides, the MTD in the assay on L1210 [2] is 11 mg/kg. Besides, the CE37 with L1210 [3] came out at 0.01 µM. This compound also returned a T/C in the assay on Mus musculus [4] of 172%. Further, the EC50 with L1210 [5] turned out to be 370 nM.
Consider `COc1ccc2[nH]c3cc(C)c4ccc(NCCN5CCCCC5)cc4c3c2c1`, for which the K in the assay on Calf thymus DNA turned out to be 100000 M⁻¹. In addition, in the assay with L1210 [5], the EC50 amounted to 2240 nM.
In the assay on Calf thymus DNA, `COc1ccc2[nH]c3ccc4cc(NCCN5CCC(C6CCN(CCNc7ccc8c(ccc9[nH]c%10ccc(OC)cc%10c98)c7)CC6)CC5)ccc4c3c2c1.Cl.Cl` had a K of 3e+06 M⁻¹. This compound returned an OD with L1210 [1] of 20 mg/kg. The compound further came in with a maximal tolerated dose (MTD) with L1210 [2] of 100 mg/kg. In the assay on Mus musculus [4], this compound gave a T/C of 130%.
Regarding `CNc1ccc2cc(C)c3[nH]c4ccc(OC)cc4c3c2c1.I`, the K with Calf thymus DNA came out at 180000 M⁻¹. In addition, the Optimal dose in the assay on L1210 [1] worked out at 25 mg/kg. This compound also displayed a Dose in the assay on L1210 [6] of 50 mg/kg. Further, the CE37 in the assay with L1210 [3] was 0.03 µM. This compound also registered a T/C with Mus musculus [4] of 125%. Also, the EC50 in the assay on L1210 [5] was determined as 60 nM.
As for `COc1ccc2c(c1)c1c3cc(NCCN4CCCCC4)ccc3ccc1n2C.Cl`, the K with Calf thymus DNA was determined as 1.2e+06 M⁻¹. The same compound showed an OD in the assay with L1210 [1] of 5 mg/kg. The MTD in the assay with L1210 [2] was found to be 10 mg/kg. Further, the CE37 with L1210 [3] came to 3.36 µM. Moreover, in the assay with Mus musculus [7], the T/C entry was “Not significant”. Besides, the EC50 in the assay with L1210 [5] came to 670 nM.
As for `CNc1ccc2c(ccc3c2c2cc(OC)ccc2n3C)c1.I`, the K with Calf thymus DNA is 310000 M⁻¹. For the same compound, in the assay on L1210 [1], the OD stood at 75 mg/kg. In addition, the MTD in the assay on L1210 [2] turned out to be 150 mg/kg. The same compound came in with a T/C with Mus musculus [4] of 115%. Also, in the assay on L1210 [5], the EC50 is 2220 nM.
As to `COc1ccc2[nH]c3ccc4ccc(NCCN5CCCCC5)cc4c3c2c1.Cl`, in the assay with Calf thymus DNA, the K stood at 540000 M⁻¹. The OD with L1210 [1] turned out to be 5 mg/kg. In the assay with L1210 [2], this compound displayed an MTD of 10 mg/kg. In addition, the CE37 in the assay on L1210 [3] was 0.14 µM. The T/C result with Mus musculus [7] was “Not significant”. In addition, the EC50 in the assay on L1210 [5] came to 250 nM.
Turning to `COc1ccc2[nH]c3cc(C)c4ccc(NCCN5CCC(C6CCN(CCNc7ccc8c(C)cc9[nH]c%10ccc(OC)cc%10c9c8c7)CC6)CC5)cc4c3c2c1.Cl.Cl`, the K in the assay with Calf thymus DNA is 5e+06 M⁻¹. Besides, the OD with L1210 [1] amounted to 2 mg/kg. The MTD with L1210 [2] stood at 6 mg/kg. This compound also yielded a CE37 with L1210 [3] of 0.42 µM. Besides, in the assay on Mus musculus [4], the T/C was found to be 120%. Besides, the EC50 with L1210 [5] was greater than 1000 nM.
Take `COc1ccc2c(c1)c1c3cc(NCCN4CCC(C5CCN(CCNc6ccc7ccc8c(c7c6)c6cc(OC)ccc6n8C)CC5)CC4)ccc3ccc1n2C.Cl.Cl`: in the assay with Calf thymus DNA, the K was 2e+07 M⁻¹. The OD in the assay with L1210 [1] was found to be 2.5 mg/kg. This compound returned an MTD in the assay with L1210 [2] of 10 mg/kg. Besides, the CE37 in the assay on L1210 [3] was 0.006 µM. The T/C in the assay on Mus musculus [4] was 178%. The EC50 in the assay on L1210 [5] was found to be 360 nM.
In the case of `CNc1ccc2cc(C)c3c(c2c1)c1cc(OC)ccc1n3C.I`, the K with Calf thymus DNA is 1e+06 M⁻¹. The same compound returned a CE37 in the assay on L1210 [3] of 0.6 µM. Besides, the EC50 with L1210 [5] stood at 220 nM.
In the same order, the values of `CNc1ccc2c(C)cc3[nH]c4ccc(OC)cc4c3c2c1.I` are 60000 M⁻¹, 3.71 µM and greater than 2500 nM.
Compound `COc1ccc2c(c1)c1c3cc(NCCN4CCCCC4)ccc3cc(C)c1n2C.Cl` showed a K in the assay on Calf thymus DNA of 610000 M⁻¹. Further, in the assay with L1210 [1], the OD was 10 mg/kg. For the same compound, in the assay on L1210 [2], the MTD worked out at 10 mg/kg. In the assay on Mus musculus [7], the T/C result is “Not significant”. Also, in the assay on L1210 [5], the EC50 is 440 nM.
`COc1ccc2[nH]c3ccc4ccc(NCCN5CCC(C6CCN(CCNc7ccc8ccc9[nH]c%10ccc(OC)cc%10c9c8c7)CC6)CC5)cc4c3c2c1.CS(=O)(=O)O.CS(=O)(=O)O` yielded a K in the assay on Calf thymus DNA of 1e+07 M⁻¹. Also, the OD in the assay on L1210 [1] came to 10 mg/kg. Besides, the MTD with L1210 [2] amounted to 10 mg/kg. Moreover, the CE37 in the assay on L1210 [3] came out at 0.024 µM. Moreover, in the assay on Mus musculus [4], the T/C was found to be 182%. Further, the EC50 with L1210 [5] came to 190 nM.
In turn, `COc1ccc2c(c1)c1c3ccc(NCCN4CCC(C5CCN(CCNc6ccc7c(ccc8c7c7cc(OC)ccc7n8C)c6)CC5)CC4)cc3ccc1n2C.Cl.Cl` gave a K in the assay on Calf thymus DNA of 6e+06 M⁻¹. Further, the OD in the assay with L1210 [1] stood at 7.5 mg/kg. Besides, the MTD in the assay on L1210 [2] was found to be 15 mg/kg. In the assay on L1210 [3], this compound yielded a CE37 of 3.93 µM. The T/C entry in the assay with Mus musculus [7] was “Not significant”.
In the case of `CNc1cccc2c1ccc1[nH]c3ccc(OC)cc3c12.I`, the K with Calf thymus DNA was found to be 40000 M⁻¹. Besides, in the assay with L1210 [3], the CE37 was greater than 2.5 µM. Further, the EC50 in the assay on L1210 [5] is 19200 nM.
With `CNc1ccc2ccc3[nH]c4ccc(OC)cc4c3c2c1.I`, the K in the assay with Calf thymus DNA came out at 290000 M⁻¹. The compound further registered an OD with L1210 [1] of 25 mg/kg. This compound showed an MTD in the assay on L1210 [2] of 50 mg/kg. In the assay with L1210 [3], the CE37 stood at 0.77 µM. Also, the T/C result in the assay with Mus musculus [7] was “Not significant”. Further, in the assay with L1210 [5], the EC50 is 950 nM.
As for `COc1ccc2c(c1)c1c3cc(NCCN4CCC(C5CCN(CCNc6ccc7cc(C)c8c(c7c6)c6cc(OC)ccc6n8C)CC5)CC4)ccc3cc(C)c1n2C.Cl.Cl`, the K in the assay with Calf thymus DNA stood at 1e+08 M⁻¹. This compound gave a CE37 in the assay on L1210 [3] of 10.9 µM. Besides, the EC50 in the assay on L1210 [5] is 3270 nM.
In the same order, the values of `COc1ccc2[nH]c3c(C)cc4cc(NCCN5CCC(C6CCN(CCNc7ccc8c(c7)cc(C)c7[nH]c9ccc(OC)cc9c78)CC6)CC5)ccc4c3c2c1.Cl.Cl` are 1e+07 M⁻¹, 0.6 µM and greater than 1000 nM.
Consider `CNc1ccc2c(ccc3[nH]c4ccc(OC)cc4c32)c1.I`, for which, in the assay on Calf thymus DNA, the K worked out at 200000 M⁻¹. In the assay on L1210 [1], this compound displayed an OD of 25 mg/kg. In the assay with L1210 [2], this compound had an MTD of 50 mg/kg. The T/C entry in the assay on Mus musculus [7] was “Not significant”. Further, the EC50 in the assay with L1210 [5] is greater than 2500 nM.
With `COc1ccc2[nH]c3c(C)cc4ccc(NCCN5CCCCC5)cc4c3c2c1.Cl`, the K with Calf thymus DNA stood at 930000 M⁻¹. Moreover, in the assay on L1210 [1], the OD was determined as 5 mg/kg. For the same compound, the MTD in the assay on L1210 [2] amounted to 23 mg/kg. The compound also registered a CE37 in the assay with L1210 [3] of 0.1 µM. In addition, the T/C with Mus musculus [4] is listed as 123%. Besides, the EC50 in the assay on L1210 [5] worked out at 110 nM.
Compound `CNc1cccc2c1cc(C)c1[nH]c3ccc(OC)cc3c12.I` returned a K in the assay on Calf thymus DNA of 61000 M⁻¹. The compound further had a CE37 with L1210 [3] greater than 2.5 µM. In addition, the EC50 in the assay on L1210 [5] was greater than 2500 nM.
